Screens: PubChem, Johns Hopkins Ion Channel Center
Compounds with a hit are over-represented: about 3.8% of the library has one in this group of screens.
KCNK3 block – human KCNK3 channel inhibition, primary screen; O14649; CHO-KCNK3 thallium flux, FluxOR fluorescence; stronger effect = lower value; B-score at 10 µM; hit rate 0.84% among 340,000; AID 602410;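 active = B-score under library mean minus 4 SD, starting fluorescence ratio at most library mean plus 5 SD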;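 also: more negative B-score means stronger inhibition of thallium flux through KCNK3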
KCNQ1 act – potentiators or activators of human KCNQ1 potassium channel | CHO-K1 KCNQ1, thallium flux FluxOR fluorescence; stronger effect = higher value | hit rate 0.35% among 310,000 | B-score at 10 µM | P51787 | AID 2648;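 active = fluorescence ratio B-score, a plate-corrected score, at least three library SD, with initial intensity B-score within 5 SD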
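assay system = KCNQ1-transfected CHO-K1 cells | medium = assay buffer with matched DMSO | probe or stimulus = depolarizing K+/Tl+ stimulus, K2SO4 and Tl2SO4 each 12.5 mM in 5x stock | dosing = single dose | incubation = dye 90 min, compound 20 min, room temperature | detection = kinetic FluxOR fluorescence, 10 s baseline plus 110 s post-stimulus | evaluation = ratio B score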
KCNQ1 inh – blocks the human KCNQ1 potassium channel; P51787; CHO-K1 KCNQ1, FluxOR thallium flux fluorescence; stronger effect = higher value; B-score at 10 µM; hit rate 1.3% among 310,000;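 active = compounds whose thallium flux B-score, printed positive for inhibition, exceeds three library SD while starting fluorescence stays within three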;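 also: channel opened by potassium depolarization with thallium stimulus after 20 min compound exposure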
KCNK9 inh – blocks the human KCNK9 two-pore domain potassium channel. Q9NPC2. HEK293 KCNK9, FluxOR thallium flux fluorescence; stronger effect = lower value. B-score at 10 µM. hit rate 1.2% among 310,000;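 active = ratio B-score over 3 SD below the library mean, with starting fluorescence within 5 SD of its mean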;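 also: negative B-score means less thallium flux so channel inhibition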
Kir21 inh – blocks the mouse Kir2.1 inward-rectifier potassium channel; P35561; HEK293-Kir2.1, FluxOR thallium flux fluorescence; stronger effect = lower value; B-score at 10 µM; hit rate 0.85% among 310,000;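 active = fluorescence ratio B-score at or below minus 3 SD of library scores, with starting-brightness B-score within 2 SD, cut at about -4.2 in these data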;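 also: channel flux triggered by added potassium and thallium sulfate stimulus; B-score of peak minus minimum fluorescence over baseline after thallium stimulus; more negative B-score means stronger Kir2.1 block with less thallium influx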
hERG protect – compounds protecting human hERG from proarrhythmic drug block. CHO-hERG, FluxOR thallium flux, dofetilide IC70 present. hit rate 0.51% among 310,000. AID 1511. activation (rescue from dofetilide block), less the hit threshold, % at 10 µM. Q12809;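 active = activation above the mean of controls blocked by dofetilide plus 5 SD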;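 also: thallium influx through hERG after potassium depolarization seen as dye fluorescence rise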
Target sequence (Q12809 whole entry, looked up): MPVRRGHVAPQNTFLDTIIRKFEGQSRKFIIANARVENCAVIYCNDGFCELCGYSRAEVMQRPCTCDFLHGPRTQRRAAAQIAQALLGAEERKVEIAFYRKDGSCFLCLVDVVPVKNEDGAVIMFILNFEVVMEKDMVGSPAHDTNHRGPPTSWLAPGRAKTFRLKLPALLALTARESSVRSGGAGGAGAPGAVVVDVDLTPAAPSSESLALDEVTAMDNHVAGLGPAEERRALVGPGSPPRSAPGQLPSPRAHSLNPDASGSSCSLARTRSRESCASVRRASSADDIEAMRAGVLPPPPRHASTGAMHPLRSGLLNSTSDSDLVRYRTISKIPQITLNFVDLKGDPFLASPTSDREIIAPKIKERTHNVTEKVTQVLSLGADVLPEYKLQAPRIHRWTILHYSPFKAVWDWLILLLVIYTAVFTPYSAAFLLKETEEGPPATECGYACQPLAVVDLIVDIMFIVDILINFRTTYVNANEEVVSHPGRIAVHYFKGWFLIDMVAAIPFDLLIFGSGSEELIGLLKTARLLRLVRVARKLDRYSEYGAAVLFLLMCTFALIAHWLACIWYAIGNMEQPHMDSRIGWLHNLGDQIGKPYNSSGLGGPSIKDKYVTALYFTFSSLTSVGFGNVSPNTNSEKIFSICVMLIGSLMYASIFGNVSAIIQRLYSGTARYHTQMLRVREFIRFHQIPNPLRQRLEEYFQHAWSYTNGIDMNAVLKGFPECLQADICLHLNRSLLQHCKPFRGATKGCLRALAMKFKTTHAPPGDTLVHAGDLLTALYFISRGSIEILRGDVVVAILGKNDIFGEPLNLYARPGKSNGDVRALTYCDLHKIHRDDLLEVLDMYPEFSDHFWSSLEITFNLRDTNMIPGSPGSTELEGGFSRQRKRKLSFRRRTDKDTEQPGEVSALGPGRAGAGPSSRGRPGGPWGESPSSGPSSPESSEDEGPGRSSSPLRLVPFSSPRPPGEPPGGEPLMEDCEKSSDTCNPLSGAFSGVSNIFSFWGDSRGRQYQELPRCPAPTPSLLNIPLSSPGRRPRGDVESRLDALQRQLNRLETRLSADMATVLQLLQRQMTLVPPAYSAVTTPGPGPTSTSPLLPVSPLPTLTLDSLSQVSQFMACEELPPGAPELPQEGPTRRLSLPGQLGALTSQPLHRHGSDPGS
KCNK9 inh conf – human KCNK9 inhibitor confirmation. hit rate 43% among 4,900. HEK293 KCNK9 cells, FluxOR thallium flux fluorescence. inhibition, % at 10 µM. shares compounds with KCNK9 inh;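 active = thallium signal inhibited by more than 5 SD of the compound-free buffer control wells, on both duplicate plates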
Kir2-1 spec – mouse Kir2.1 off-target activity of KCNK9 modulators; hit rate 4% among 4,900; shares compounds with KCNK9 inh; AID 492993; inhibition, % at 10 µM; Kir2.1 cells, FluxOR thallium flux fluorescence;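 active = thallium signal drop more than 5 SD beyond the mean of the no-compound control wells, seen in both duplicate plates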;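 also: signal is fluorescence rise after thallium addition divided by baseline fluorescence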
KCNK9 uninduced – non-induced cell nonspecific activity of KCNK9 modulators; shares compounds with KCNK9 inh; inhibition, % at 10 µM; hit rate 40% among 4,900; non-induced KCNK9-HEK293, FluxOR thallium flux;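 active = thallium signal drop beyond 5 SD of the untreated control mean, on both duplicate plates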
Numbers stand for hits; n = inactive; x = no result shown.

SMILES	KCNK3 block	KCNQ1 act	KCNQ1 inh	KCNK9 inh	Kir21 inh	hERG protect	KCNK9 inh conf	Kir2-1 spec	KCNK9 uninduced
CCOC(=O)c1cc2c(ccc3ccccc32)oc1=O	n	n	n	n	n	n	x	x	x
CCN(CC)c1ccc(CNc2ccc(Br)cn2)cc1	n	n	n	n	n	n	n	n	n
CCOC(=O)c1ccccc1NC(=O)c1c(F)c(F)c(F)c(F)c1F	n	n	n	n	n	n	n	n	n
CC1(C)CC(N(Cc2ccc(F)cc2)C(=O)c2ccc(F)cc2)CCO1 (stereo not given)	n	n	n	n	n	n	x	x	x
CC1CCCCN1C(=O)CSc1nc2cc3c(cc2c(=O)n1Cc1ccc2c(c1)OCO2)OCO3 (stereo not given)	n	n	n	n	n	n	n	n	23.5%
O=C(c1ccc(S(=O)(=O)N2CCCC2)cc1)N1CCN(c2ccccc2)CC1	n	n	n	n	n	n	x	x	x
O=C(COC(=O)c1ccccn1)NC(=O)c1ccccc1	n	x	x	x	x	x	x	x	x
COc1ccc(C(=O)C2CCCN(C(=O)c3noc4c3CCCC4)C2)cc1F (stereo not given)	n	n	n	n	n	n	n	n	n
Cc1cccc(C)c1NC(=O)COC(=O)CCc1c[nH]c2ccccc12	n	x	x	x	x	x	x	x	x
O=C(N/N=C\c1ccc(Sc2ccccn2)o1)c1cccc(F)c1	n	n	n	n	n	n	x	x	x
COc1ccc(NC(=O)C2CCCN2S(=O)(=O)c2ccc(Cl)cc2)cc1 (stereo not given)	n	n	n	n	n	n	x	x	x
CCOC(=O)C1(CCc2ccccc2)CCN(Cc2cc(OC)c(OC)cc2OC)CC1	n	n	n	n	n	n	n	n	n
O=c1c(C/C=C/c2ccccc2)c(O)ccn1CCc1c[nH]c2ccccc12	n	n	n	n	n	n	n	n	n
COc1ccc(C(=O)C2CCCN(C(=O)c3ccc(CSC)o3)C2)cc1F (stereo not given)	n	n	n	n	n	n	n	n	n
COc1ccc(OC(C)C(=O)N(C)Cc2nc(-c3cccc(C)c3)no2)cc1 (stereo not given)	n	n	n	n	n	n	n	n	n
COc1ccc(CCNC(=O)c2cc3c(=O)n(C)c4ccccc4c3n2C)c(OC)c1	n	n	n	n	n	n	n	n	n
O=C1c2ccccc2C(=O)N1CN(C(=O)c1ccccc1)c1ccc(O)cc1	n	n	n	n	n	n	x	x	x
O=S(=O)(c1cccc2cccnc12)N1CCN(Cc2ccc3c(c2)OCO3)CC1	n	n	n	n	n	n	n	n	n
C#CCN(C(=O)c1cc(COc2ccc(C)c(C)c2)on1)C1CCCCC1	n	n	6	n	n	n	n	n	n
CCn1c(C)c(C(C)=O)c(N2CCN(C(c3ccccc3)c3ccccc3)CC2)nc1=S	n	n	n	-9.1	n	n	n	n	n
COc1ccc(-c2nc(-c3ccccc3)c(-c3cccs3)[nH]2)cc1OC	n	n	n	n	n	n	x	x	x
CC(C)(CNC(=O)c1cc([N+](=O)[O-])ccc1N1CCC(Cc2ccccc2)CC1)N1CCOCC1	n	x	x	x	x	x	x	x	x
CN1CC=C2C(C#N)=C(N)C(C#N)(C#N)C(c3ccsc3)C2C1 (stereo not given)	n	n	n	n	n	n	x	x	x
COc1ccccc1NC(=O)/C(=C/c1cccc([N+](=O)[O-])c1)c1ccccc1	n	n	6	-8.6	n	n	54%	n	38%
OC1Cc2ccccc2C1Nc1cccc(C(F)(F)F)c1 (stereo not given)	n	x	x	x	x	x	x	x	x
COc1cc(C2c3c(oc4ccccc4c3=O)C(=O)N2c2ccc(C)cn2)ccc1O (stereo not given)	n	n	n	n	n	n	x	x	x
